An excerpt weighted towards active compounds, which were near 6.5% of everything screened.
Calb biofilm kill = kills Candida albicans biofilms; 85,000 tested, 0.14% active; inhibition, % at 6 µM; C. albicans biofilm + clotrimazole, Alamar Blue;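 active = inhibition above 20%; inactive = inhibition below 20%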;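 also: preformed 24 hr biofilms exposed to compound for 48 hr; 0% = biofilm without compound and 100% = blank killed by clotrimazole plus chlorhexidine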
Ecoli tolC = E. coli tolC mutant growth inhibition | E. coli BW25113 tolC mutant growth, OD615 | 65,000 tested, 2.2% active | AID 573 | growth inhibition, % at 10 µM (by protocol);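 active = growth inhibition at or above a cutoff equal to the mean over every tested compound plus 3 SD, cut at about 60% in these data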;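 also: growth measured after 20 h incubation at 37 °C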
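Doses: one dose of 10 µM final / Material: E. coli BW25113 ΔtolC::kan, tolC deletion mutant strain / Buffer or medium: LB with kanamycin 50 µg/mL / Evaluation: percent growth inhibition / Detection: optical density read at 615 nm / Incubation: 37 °C, 20 h exposure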
Ecoli WT expand = E. coli BW25113 growth inhibition, expanded screen; OD600 absorbance; 98,000 tested, 0.15% active; growth inhibition, % at 100 µM;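 active = growth inhibition above about 50% at one test dose, limit read from the data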;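 also: growth measured after 20 h incubation at 37 °C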
Pyk2 oligo antag = antagonists of human Pyk2 oligomerization. 99,000 tested, 0.83% active. Q14289. Q293 cells, Pyk2 FERM NanoBiT luminescence; active compounds read low. AID 1347419. z-score (the deposit names both 25 µM and 10 µM);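 active = Z-score of -3 or lower, scaled per plate to the spread of control and sample wells; inactive = z-score above -3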;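 also: negative z-score means lost luminescence so less FERM oligomerization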
Target sequence (Q14289 whole entry, looked up): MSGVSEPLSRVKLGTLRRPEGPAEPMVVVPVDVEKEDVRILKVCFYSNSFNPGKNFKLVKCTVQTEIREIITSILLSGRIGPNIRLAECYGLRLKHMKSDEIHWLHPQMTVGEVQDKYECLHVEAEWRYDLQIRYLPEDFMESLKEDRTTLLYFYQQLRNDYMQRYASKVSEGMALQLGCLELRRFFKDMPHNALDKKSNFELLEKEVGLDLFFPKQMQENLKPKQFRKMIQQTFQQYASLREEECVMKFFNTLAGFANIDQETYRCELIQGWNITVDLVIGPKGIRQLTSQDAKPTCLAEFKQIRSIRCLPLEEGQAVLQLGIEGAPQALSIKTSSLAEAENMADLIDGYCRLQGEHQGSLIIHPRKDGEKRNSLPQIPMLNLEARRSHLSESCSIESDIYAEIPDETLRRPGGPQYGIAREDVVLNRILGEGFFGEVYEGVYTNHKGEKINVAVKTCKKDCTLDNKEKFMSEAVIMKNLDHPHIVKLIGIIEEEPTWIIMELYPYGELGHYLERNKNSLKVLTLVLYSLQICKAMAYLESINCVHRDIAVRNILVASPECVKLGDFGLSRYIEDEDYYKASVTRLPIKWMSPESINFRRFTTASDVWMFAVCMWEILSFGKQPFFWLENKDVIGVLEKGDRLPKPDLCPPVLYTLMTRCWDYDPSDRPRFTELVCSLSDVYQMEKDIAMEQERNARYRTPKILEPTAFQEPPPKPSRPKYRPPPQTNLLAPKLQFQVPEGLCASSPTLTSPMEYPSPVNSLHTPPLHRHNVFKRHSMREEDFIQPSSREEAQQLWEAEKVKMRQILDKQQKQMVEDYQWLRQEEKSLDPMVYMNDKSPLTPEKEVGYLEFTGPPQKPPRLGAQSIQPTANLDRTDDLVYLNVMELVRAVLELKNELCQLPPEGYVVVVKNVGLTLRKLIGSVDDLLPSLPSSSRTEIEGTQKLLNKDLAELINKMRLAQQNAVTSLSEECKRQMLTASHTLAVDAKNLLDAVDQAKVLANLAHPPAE
PostGolgi yeast = growth inhibition of a yeast mutant, post-Golgi transport screen; post-Golgi transport phenotypic cell assay; inhibition, % at 10 µM; 98,000 tested, 0.9% active;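 also: yeast cells grown in 1536-well plates; yeast grown about 18 h at 30C before absorbance read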
PostGolgi ctrl = growth of the yeast control strain, post-Golgi counter-screen; efflux-deficient yeast background strain, growth absorbance A615, 16 h; inhibition, % at 10 µM; 98,000 tested, 5% active; AID 738
Numbers without * were called inactive; . = no result given. Rule as the data show it, unless noted: active = inhibition above about 30%; inactive = the rest.

SMILES | Calb biofilm kill | Ecoli tolC | Ecoli WT expand | Pyk2 oligo antag | PostGolgi yeast | PostGolgi ctrl
COc1ccc(NC(=O)c2cc3cc(OC)ccc3oc2=N)cc1 | 9 | 4 | -1 | -0.31 | 73* | 77*
C=CCc1cccc2cc(C(=O)N(CC)CC)c(=O)oc12 | 5 | -5 | -5 | 0.44 | -15 | 1
NCC[C@H](O)C(=O)N[C@@H]1C[C@H](N)[C@@H](O[C@H]2O[C@H](CN)[C@@H](O)[C@H](O)[C@H]2O)[C@H](O)[C@H]1O[C@H]1O[C@H](CO)[C@@H](O)[C@H](N)[C@H]1O | . | 2 | . | . | . | .
Cc1ccc(S(=O)(=O)n2nc(C)c(Br)c2C)c(C)c1C | . | 35 | 3 | -0.61 | -7 | 48*
O=C(OCC(=O)N1CCN(C(=O)c2ccco2)CC1)c1ccccc1O | . | . | 2 | 0.61 | -4 | 1
CCn1cnc2sc(C)c(C)c2c1=O | . | . | -3 | . | 12 | 32*
CCn1c(SCc2ccc(C#N)cc2)nnc1-c1ccc(S(=O)(=O)N2CCCCC2)cc1 | -7 | 31 | -13 | 0.88 | 11 | 43*
CN1CCOCCOCCN(C)C1=O | 7 | . | -5 | 0.09 | 3 | 0
CC(C)(C)c1cc(NCCCn2ccnc2)n2ncc(-c3ccc(Cl)cc3)c2n1 | -2 | . | 2 | 1.2 | 58* | 93*
CS(=O)(=O)N1CCN(c2ccccc2NC(=O)c2cccc3ccccc23)CC1 | 5 | . | . | -0.38 | . | .
Cc1cccc(OCc2nc(C#N)c(NCc3ccc4c(c3)OCO4)o2)c1 | -3 | 79* | -19 | 1.4 | -5 | 23
COCc1nnc(NC(=O)c2ccc(S(=O)(=O)N(C)C3CCCCC3)cc2)o1 | 11 | 95* | 6 | -0.57 | -5 | 9
O/N=C/c1ccccc1OCc1ccc(Cl)cc1 | . | . | 0 | -3 | 7 | 77*
Cc1cccc(-n2c(C)cc(/C=N/n3cnnc3)c2C)c1 | 1 | . | -5 | 0.57 | 8 | 6
Cc1ccc(Nc2c([N+](=O)[O-])cc(C(=O)N3CC(=O)Nc4ccccc43)cc2[N+](=O)[O-])c(C)c1 | . | . | -7 | -3.4* | 3 | 0
CCOC(=O)c1cnn(-c2ccccc2)c1NC(=O)CSc1nnc(-c2cccs2)n1CC | . | . | -6 | 0.61 | 1 | 6
Cc1ccc(NS(=O)(=O)c2ccc(OCC(=O)Nc3cccc([N+](=O)[O-])c3)c(C)c2)cc1 | . | . | -4 | -0.43 | -2 | 0
CCS(=O)(=O)N1CCC(C(=O)N2CCc3ccccc3C2)CC1 | 4 | 2 | 10 | -0.28 | -5 | -13
COc1ccccc1-c1cc(C(=O)N/N=C/c2cccs2)c2ccccc2n1 | . | . | -15 | -2.2 | 4 | 33*
O=C1CC(N2CCN(C3CC(=O)N(CCc4ccccc4)C3=O)CC2)C(=O)N1CCc1ccccc1 (stereo not drawn) | 6 | 1 | -12 | 0.24 | -2 | 47*
COC(=O)Nc1ccc(S(=O)(=O)N2CCCc3ccccc32)cc1 | 8 | 23 | -3 | -1.9 | 18 | 11
CCOC(=O)c1ccc(CNC(=O)Cn2nnc(-c3ccc(C)cc3)n2)o1 | 9 | -15 | -1 | 1.3 | -4 | 12
NC(=O)c1cc(Cc2ccccc2)sc1NC(=O)c1ccco1 | 1 | 57 | 0 | -3.1* | 9 | 45*
O=C1OCC(CO)(CO)N=C1NNc1ccc(Cl)c(Cl)c1 | . | . | 88* | 1.5 | 92* | 19
CC1CCc2sc3nc(NCc4ccco4)n4ncnc4c3c2C1 (stereo not drawn) | 8 | 36 | -4 | 0.16 | -12 | 63*
SMILES | Calb biofilm kill | Ecoli tolC | Ecoli WT expand | Pyk2 oligo antag | PostGolgi yeast | PostGolgi ctrl
Oc1ccc(Cl)cc1Cc1cc(Cl)ccc1O | . | 100* | . | . | . | .
NC(=S)N/N=C\c1ccc(-c2cccc(Cl)c2Cl)o1 | 8 | . | -18 | -2.7 | 9 | 48*
O=C(NCCc1ccc(Cl)cc1)C1CCC(=O)N1Cc1ccc(F)cc1 (stereo not drawn) | 6 | . | 5 | . | 0 | -1
COC(=O)NC1CCC(CC2CCC(NC(=O)OC)CC2)CC1 (stereo not drawn) | 9 | . | 0 | 0.29 | 14 | 49*
CC1=NN(C(N)=S)C(=O)C1N=Nc1c(C)cc(C)cc1C (stereo not drawn) | 6 | . | -2 | -0.6 | 11 | 32*
O=c1c2ccccc2nc(/C=C/c2cccc([N+](=O)[O-])c2)n1CCCO | . | . | . | -0.62 | . | .
Cc1cc(N2CCC(C)CC2)nc(-n2nc(C)cc2C)n1 | 6 | 100* | 19 | -0.41 | 0 | 10
CNC(=S)N1CCN(c2c(F)cc3c(=O)c(C(=O)O)cn(C4CC4)c3c2OC)CC1C (stereo not drawn) | -1 | . | 100* | 0.26 | 5 | 3
CCC(C)N1C(=O)/C(=C/c2c(NCCCOC(C)C)nc3c(C)cccn3c2=O)SC1=S (stereo not drawn) | 6 | . | -41 | -3.1* | 21 | 26

Bioassay records as filed in PubChem BioAssay.
